≈ marks a conversion by molar mass, not a printed value. Calls of active or inactive are those of the source. The rule behind the calls is not given here.
Columns and labels:
HepG2 [1] = experiment: Induction of apoptosis in human HepG2 cells assessed as late apoptotic cells at 1 uM after 48 hrs by annexin V-FITC/propidium iodide staining based flow cytometry (reference value: 0.64%); format: functional
MDA-MB-231 [2] = experiment: Downregulation of CDK4 protein expression in human MDA-MB-231 cells after 48 hrs by Western blot method; format: functional, cell-based
How it was run: (§1)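 Treated cells were lysed and CDK4 and cyclin D1 protein levels were assessed by Western blot.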

T47D [3] = experiment: Induction of apoptosis in human T47D cells assessed as late apoptotic cells at 5 uM after 48 hrs by annexin V-FITC/propidium iodide staining based flow cytometry (reference value: 6.16%); format: functional
MDA-MB-231 [4] = experiment: Induction of apoptosis in human MDA-MB-231 cells assessed as necrotic cells at 10 uM after 48 hrs by annexin V-FITC/propidium iodide staining based flow cytometry (reference value: […]); format: functional
4T1 [5] = experiment: Antitumor activity against mouse Fluc-labeled 4T1 cells implanted in Balb/c mouse assessed as tumor growth inhibition at 130 mg/kg, po administered daily via gavage for 18 days by bioluminescence assay relative to control; format: functional; conditions: 4T1, po, 432 h, read-out: TGI
[6] = Cmax in Sprague-Dawley rat at 20 mg/kg, iv administered as single dose by HPLC analysis; format: ADME, organism-based; set-up: dose 20 mg/kg, route intravenous; conditions: in vivo
A549 [7] = experiment: Induction of apoptosis in human A549 cells assessed as early apoptotic cells at 1 uM after 48 hrs by annexin V-FITC/propidium iodide staining based flow cytometry (reference value: 0.41%); format: functional
Hep 3B2 [8] = experiment: Cytotoxicity against human Hep3B cells assessed as reduction in cell viability after 72 hrs by CCK8 assay
Hep 3B2 [9] = experiment: Induction of apoptosis in human Hep3B cells assessed as live cells at 10 uM after 48 hrs by annexin V-FITC/propidium iodide staining based flow cytometry (reference value: 97.9%); format: functional
Hep 3B2 [10] = experiment: Induction of apoptosis in human Hep3B cells assessed as late apoptotic cells at 10 uM after 48 hrs by annexin V-FITC/propidium iodide staining based flow cytometry (reference value: 5.25%); format: functional
A549 [11] = experiment: Induction of apoptosis in human A549 cells assessed as necrotic cells at 1 uM after 48 hrs by annexin V-FITC/propidium iodide staining based flow cytometry (reference value: […]%); format: functional
CDK4/CDK9 (Homo sapiens) [12] = target: T1, CDK4/CDK9 (Homo sapiens) (UniProt P11802+P50750); experiment: Inhibition of CDK4/CDK9 in human MDA-MB-231 cells assessed as reduction in Rb phosphorylation at Ser807/811 residues at 1 uM after 48 hrs by Western blot method; format: cell-based
T1 sequence (P11802 whole entry, looked up): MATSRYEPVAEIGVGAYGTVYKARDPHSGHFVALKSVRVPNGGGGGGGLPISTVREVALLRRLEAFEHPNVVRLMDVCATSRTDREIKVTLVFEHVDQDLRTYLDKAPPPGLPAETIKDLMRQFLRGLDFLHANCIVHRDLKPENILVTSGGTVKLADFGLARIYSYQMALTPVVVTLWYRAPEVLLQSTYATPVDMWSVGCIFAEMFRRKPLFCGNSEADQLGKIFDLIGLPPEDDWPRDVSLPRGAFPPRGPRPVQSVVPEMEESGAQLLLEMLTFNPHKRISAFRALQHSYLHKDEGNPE
T1 sequence (P50750 whole entry, looked up): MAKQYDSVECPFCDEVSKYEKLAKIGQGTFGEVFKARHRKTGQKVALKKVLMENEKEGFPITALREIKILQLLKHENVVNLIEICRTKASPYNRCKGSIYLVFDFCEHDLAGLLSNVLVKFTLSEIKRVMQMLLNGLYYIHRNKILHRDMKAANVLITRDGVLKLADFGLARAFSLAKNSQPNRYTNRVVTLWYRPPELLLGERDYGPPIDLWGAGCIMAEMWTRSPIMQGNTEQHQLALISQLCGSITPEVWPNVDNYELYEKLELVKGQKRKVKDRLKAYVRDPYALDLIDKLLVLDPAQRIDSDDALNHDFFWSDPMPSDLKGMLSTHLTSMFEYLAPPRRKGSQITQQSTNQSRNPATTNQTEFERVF

NCI-H460 [13] = experiment: Induction of apoptosis in human NCI-H460 cells assessed as early apoptotic cells at 1 uM after 48 hrs by annexin V-FITC/propidium iodide staining based flow cytometry (reference value: 0.11%); format: functional
MDA-MB-231 [14] = experiment: Cell cycle arrest in human MDA-MB-231 cells assessed as accumulation at G2 phase at 2.5 to 10 uM after 24 hrs by propidium iodide staining based flow cytometry; format: functional
How it was run: (§2)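 Cells were exposed for 24 h to a range of concentrations (625 nM, 2.5 and 10 µM), with DMSO vehicle as control. They were then stained with propidium iodide and analysed by flow cytometry to obtain the percentages of cells in G0/G1, S and G2 phases.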

T47D [15] = experiment: Induction of apoptosis in human T47D cells assessed as reduction in Bcl2 protein expression after 48 hrs by Western blot method; format: functional, cell-based
How it was run: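 Cells were treated with or without test agent, alongside a control, for 48h. They were then lysed and analysed by Western blot for Bcl-2 protein and cleaved caspase 3.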

MDA-MB-231 [16] = experiment: Induction of apoptosis in human MDA-MB-231 cells assessed as early apoptotic cells at 10 uM after 48 hrs by annexin V-FITC/propidium iodide staining based flow cytometry (reference value: 0.4%); format: functional
Hep 3B2 [17] = experiment: Induction of apoptosis in human Hep3B cells after 48 hrs by annexin V-FITC/propidium iodide staining based flow cytometry; format: functional, cell-based
A549 [18] = experiment: Induction of apoptosis in human A549 cells assessed as reduction in Bcl2 protein expression after 48 hrs by Western blot method; format: functional, cell-based
How it was run: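 Cells were treated with or without compound and control for 48 h, then lysed. Bcl-2 and cleaved caspase 3 were assessed by Western blot.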

T47D [19] = experiment: Induction of apoptosis in human T47D cells assessed as early apoptotic cells at 5 uM after 48 hrs by annexin V-FITC/propidium iodide staining based flow cytometry (reference value: 7.7%); format: functional
T47D [20] = experiment: Cell cycle arrest in human T47D cells assessed as decrease in S-phase at 625 nM after 24 hrs by propidium iodide staining based flow cytometry; format: functional; how it was run: as §2
CDK4/CDK9 (Homo sapiens) [21] = target: T1, CDK4/CDK9 (Homo sapiens); experiment: Inhibition of CDK4/CDK9 in human HepG2 cells assessed as reduction in Rb phosphorylation at Ser807/811 residues at 1 uM after 48 hrs by Western blot method; format: cell-based
NCI-H460 [22] = experiment: Downregulation of Cyclin-D1 protein expression in human NCI-H460 cells after 48 hrs by Western blot method; format: functional, cell-based; how it was run: as §1
[23] = Aqueous solubility in water at 1 mg using methanesulfonic acid formulation sonicated for 24 hrs and incubated under unstirred condition for 24 hrs by HPLC method; format: physicochemical
HepG2 [24] = experiment: Cell cycle arrest in human HepG2 cells assessed as decrease in S-phase at 625 nM after 24 hrs by propidium iodide staining based flow cytometry; format: functional; how it was run: as §2
HepG2 [25] = experiment: Induction of apoptosis in human HepG2 cells assessed as early apoptotic cells at 10 uM after 48 hrs by annexin V-FITC/propidium iodide staining based flow cytometry (reference value: 0.3%); format: functional
4T1 [26] = experiment: Antitumor activity against mouse Fluc-labeled 4T1 cells implanted in Balb/c mouse assessed as tumor growth inhibition administered ip daily for 18 days measured after 8 to 25 days by bioluminescence assay; format: functional, organism-based
How it was run: (§3)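 Luciferase (Fluc) reporter introduced into 4T1 cells by lentiviral transduction. Cells implanted orthotopically into mammary fat pads of female BALB/c mice aged 6–8 weeks. Once tumours averaged 100 mm3, dosing was daily by IP injection. Bioluminescence imaging was done at days 8 and 25 to reflect viable tumour cell number. Tumour weight was recorded at study end.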

A549 [27] = experiment: Cell cycle arrest in human A549 cells assessed as decrease in S-phase at 625 nM after 24 hrs by propidium iodide staining based flow cytometry; format: functional; how it was run: as §2
NCI-H460 [28] = experiment: Induction of apoptosis in human NCI-H460 cells assessed as live cells at 10 uM after 48 hrs by annexin V-FITC/propidium iodide staining based flow cytometry (reference value: 97.3%); format: functional
4T1 [29] = experiment: Antitumor activity against mouse Fluc-labeled 4T1 cells implanted in Balb/c mouse assessed as reduction in tumor weight at 90 mg/kg, ip administered daily for 18 days measured after 8 to 25 days; format: functional, organism-based; how it was run: as §3
MDA-MB-231 [30] = experiment: Induction of apoptosis in human MDA-MB-231 cells assessed as live cells at 5 uM after 48 hrs by annexin V-FITC/propidium iodide staining based flow cytometry (reference value: 98.1%); format: functional
[31] = target: Vascular endothelial growth factor receptor 3 (Homo sapiens, UniProt P35916); experiment: Inhibition of recombinant human N-terminal GST-tagged FLT4 (800-end residues) expressed in baculovirus infected sf21 cells
Sequence of Vascular endothelial growth factor receptor 3 (P35916 whole entry): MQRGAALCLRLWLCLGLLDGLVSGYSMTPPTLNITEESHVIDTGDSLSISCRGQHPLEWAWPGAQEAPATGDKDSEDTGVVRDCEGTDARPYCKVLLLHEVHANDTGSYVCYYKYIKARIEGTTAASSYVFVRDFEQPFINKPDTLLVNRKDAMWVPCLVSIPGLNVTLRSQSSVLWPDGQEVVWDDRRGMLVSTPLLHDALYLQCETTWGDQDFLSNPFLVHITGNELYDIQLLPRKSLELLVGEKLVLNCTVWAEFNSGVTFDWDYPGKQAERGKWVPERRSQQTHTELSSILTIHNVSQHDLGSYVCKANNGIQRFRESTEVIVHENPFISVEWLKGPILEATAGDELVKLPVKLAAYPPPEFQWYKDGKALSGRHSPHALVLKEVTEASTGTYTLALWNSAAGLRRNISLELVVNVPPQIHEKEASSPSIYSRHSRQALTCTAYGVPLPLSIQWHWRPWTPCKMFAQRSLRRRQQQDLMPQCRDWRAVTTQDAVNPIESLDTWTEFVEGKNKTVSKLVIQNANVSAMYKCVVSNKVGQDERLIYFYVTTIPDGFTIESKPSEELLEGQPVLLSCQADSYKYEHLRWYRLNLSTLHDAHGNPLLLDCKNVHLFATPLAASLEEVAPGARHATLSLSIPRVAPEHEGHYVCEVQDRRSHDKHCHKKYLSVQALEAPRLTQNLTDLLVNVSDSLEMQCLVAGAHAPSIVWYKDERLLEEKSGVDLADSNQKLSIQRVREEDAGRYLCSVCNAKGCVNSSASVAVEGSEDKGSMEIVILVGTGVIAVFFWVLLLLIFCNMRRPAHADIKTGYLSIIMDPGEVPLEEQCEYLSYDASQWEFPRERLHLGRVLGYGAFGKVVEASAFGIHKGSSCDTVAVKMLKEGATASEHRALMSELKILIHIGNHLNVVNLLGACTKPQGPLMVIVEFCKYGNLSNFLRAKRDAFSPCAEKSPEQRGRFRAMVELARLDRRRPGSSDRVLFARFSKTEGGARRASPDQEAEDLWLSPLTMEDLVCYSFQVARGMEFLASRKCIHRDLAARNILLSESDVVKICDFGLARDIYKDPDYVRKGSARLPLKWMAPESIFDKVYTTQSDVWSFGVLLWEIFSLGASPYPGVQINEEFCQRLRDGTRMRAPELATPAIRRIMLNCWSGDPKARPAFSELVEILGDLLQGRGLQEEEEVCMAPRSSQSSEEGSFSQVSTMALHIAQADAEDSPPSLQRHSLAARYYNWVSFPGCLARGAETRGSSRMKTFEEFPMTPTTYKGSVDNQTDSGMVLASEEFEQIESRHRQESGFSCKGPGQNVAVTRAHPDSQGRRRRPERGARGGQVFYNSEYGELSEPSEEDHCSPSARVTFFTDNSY

[32] = Oral bioavailability in Sprague-Dawley rat at 20 mg/kg administered as single dose by HPLC analysis; format: ADME, organism-based; conditions: in vivo

**Q.** Which Activity (HepG2 [1]) does the source give for `CN(C)C(=O)c1cc2cnc(Nc3ccc(NC(=O)CCCCCCC(=O)NO)cc3)nc2n1C1CCCC1` here?
**A.** 6.07%

**Q.** What about the Activity (MDA-MB-231 [2]) of the same molecule?
**A.** Dose-dependent effect

**Q.** And the Activity (T47D [3])?
**A.** 8.44%

**Q.** What about the Activity (MDA-MB-231 [4]) of the same molecule?
**A.** 1.21%

**Q.** And the inhibition in vivo at 130 mg/kg (4T1 [5])?
**A.** 79.3%

**Q.** And the Cmax [6]?
**A.** 3850 ng/mL

**Q.** And the Activity (A549 [7])?
**A.** 0.57%

**Q.** And the IC50 (Hep 3B2 [8])?
**A.** 1240 nM

**Q.** What about the Activity (Hep 3B2 [9]) of the same molecule?
**A.** 72.8%

**Q.** And the Activity (Hep 3B2 [10])?
**A.** 15%

**Q.** What about the Activity (A549 [11]) of the same molecule?
**A.** 6.67%

**Q.** What about the inhibition (CDK4/CDK9 (Homo sapiens) [12]) of the same molecule?
**A.** Active

**Q.** What about the Activity (NCI-H460 [13]) of the same molecule?
**A.** 0.28%

**Q.** What about the Activity (MDA-MB-231 [14]) of the same molecule?
**A.** Active

**Q.** And the Activity (T47D [15])?
**A.** Active

**Q.** And the Activity (MDA-MB-231 [16])?
**A.** 5.09%

**Q.** What about the Activity (Hep 3B2 [17]) of the same molecule?
**A.** Dose-dependent effect

**Q.** What about the Activity (A549 [18]) of the same molecule?
**A.** Active

**Q.** And the Activity (T47D [19])?
**A.** 14.1%

**Q.** What about the Activity (T47D [20]) of the same molecule?
**A.** Active

**Q.** And the inhibition (CDK4/CDK9 (Homo sapiens) [21])?
**A.** Active

**Q.** And the Activity (NCI-H460 [22])?
**A.** Dose-dependent effect

**Q.** And the solubility at 24 h [23]?
**A.** 526 µg/mL (≈ 982 µM)

**Q.** What about the Activity (HepG2 [24]) of the same molecule?
**A.** Active

**Q.** What about the Activity (HepG2 [25]) of the same molecule?
**A.** 9.32%

**Q.** What about the TGI (4T1 [26]) of the same molecule?
**A.** Dose-dependent effect

**Q.** And the Activity (A549 [27])?
**A.** Active

**Q.** What about the Activity (NCI-H460 [28]) of the same molecule?
**A.** 79.6%

**Q.** What about the Activity (4T1 [29]) of the same molecule?
**A.** Active

**Q.** What about the Activity (MDA-MB-231 [30]) of the same molecule?
**A.** 90.3%

**Q.** And the IC50 [31]?
**A.** 43 nM

**Q.** And the bioavailability [32]?
**A.** 18.4%

— ChEMBL document CHEMBL4020842, “Discovery of N1-(4-((7-Cyclopentyl-6-(dimethylcarbamoyl)-7 H-pyrrolo[2,3- d]pyrimidin-2-yl)amino)phenyl)- N8-hydroxyoctanediamide as a Novel Inhibitor Targeting Cyclin-dependent Kinase 4/9 (CDK4/9) and Histone Deacetlyase1 (HDAC1) against Malignant Cancer” (J Med Chem, 2018)
